# Assay results reported in article PMC5091360 (Science Advances, 2016).
# Columns and labels:
# [1] = system: IgD2 domain from human VEGFR-3; experiment: VEGF-C binding to recombinant VEGFR-3 IgD2; details: synthetic peptide added; FLISA, duplicate wells
# [2] = system: IgD2-3 domains from human VEGFR-3; experiment: VEGF-C binding to recombinant VEGFR-3 IgD2-3; details: synthetic peptide added; FLISA, duplicate wells
# [3] = system: human FGFR-1; experiment: growth factor binding assay; details: FGF-1 20 ng/ml; peptide 100 μg/ml; FLISA, duplicate wells
# Method in brief: (§1)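 Human FGFR-1 or PDGFR-β coated at 200 ng per well in PBS overnight at 4°C and blocked. Wells incubated with human FGF-1 or PDGF-BB (each 20 ng/ml) in PBS with 10% (v/v) DMSO and 10% blocking buffer, with or without peptide (100 μg/ml). Bound ligand detected with goat antiserum (1:200), then IRDye 680LT anti-goat, by infrared fluorescence. Duplicate wells; ANOVA with Tukey.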
# [4] = system: human PDGFR-β; experiment: growth factor binding assay; details: PDGF-BB 20 ng/ml; peptide 100 μg/ml; FLISA, duplicate wells
# Method in brief: as §1
# [5] = system: human VEGFR-1; experiment: FLISA binding assay, NRP-1 to VEGFR-1; details: human NRP-1; peptide 100 μg/ml; FLISA, duplicate wells
# Method in brief: (§2)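 Human VEGFR-1 extracellular domain coated at 200 ng per well in PBS overnight at 4°C, then blocked with Odyssey blocking buffer. Wells incubated with NRP-1 or NRP-2 in PBS with 10% (v/v) DMSO and 10% blocking buffer, with or without peptide (100 μg/ml). Bound NRP detected with goat anti-NRP-1 or anti-NRP-2 serum (1:100), then IRDye 680LT anti-goat, by infrared scanning. Duplicate wells; ANOVA with Tukey.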
# [6] = system: human VEGFR-1; experiment: FLISA binding assay, NRP-2 to VEGFR-1; details: rat NRP-2; peptide 100 μg/ml; FLISA, duplicate wells
# Method in brief: as §2
# [7] = presence in the vitreous humor after topical application; type: in vivo; details: applied topically
# [8] = solubility in Matrigel compared to aqueous media; type: physicochemical
substance,measurement,setting,value
WVCSGG,inhibition of VEGF-C binding to IgD2,[1],both prevented binding of VEGF-C to IgD2 and IgD2-3
same,inhibition of VEGF-C binding to IgD2-3,[2],both prevented binding of VEGF-C to IgD2 and IgD2-3
same,effect on binding of basic human FGF to FGFR-1α,[3],no effect
same,effect on binding of PDGF-BB to PDGFR-β,[4],no effect
same,effect on NRP-1 interaction with VEGFR-1,[5],not affected by peptide PCAIWF or WVCSGG
same,effect on NRP-2 interaction with VEGFR-1,[6],not affected by peptide PCAIWF or WVCSGG
same,presence in the vitreous humor after topical application,[7],not found in the vitreous humor if applied topically to the retina
same,solubility in Matrigel,[8],fairly soluble in Matrigel compared to aqueous media
